# A selection: hits, their analogues and other compounds. The true share with any hit is near 1.3%.
# PP5 inh – PP5 (human) phosphatase inhibition. P53041. purified PP5c, OMFP substrate fluorescence. inhibition, % at 6.7 µM. 0.18% of 320,000 active. AID 1987;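 active = inhibition above the campaign's mean inhibition across all tested compounds plus 3 SD, cut at about 9.5% in these data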;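 note: 0% = DMSO only and 100% = 100 µM cantharidin control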
# Target sequence (P53041 whole entry, looked up): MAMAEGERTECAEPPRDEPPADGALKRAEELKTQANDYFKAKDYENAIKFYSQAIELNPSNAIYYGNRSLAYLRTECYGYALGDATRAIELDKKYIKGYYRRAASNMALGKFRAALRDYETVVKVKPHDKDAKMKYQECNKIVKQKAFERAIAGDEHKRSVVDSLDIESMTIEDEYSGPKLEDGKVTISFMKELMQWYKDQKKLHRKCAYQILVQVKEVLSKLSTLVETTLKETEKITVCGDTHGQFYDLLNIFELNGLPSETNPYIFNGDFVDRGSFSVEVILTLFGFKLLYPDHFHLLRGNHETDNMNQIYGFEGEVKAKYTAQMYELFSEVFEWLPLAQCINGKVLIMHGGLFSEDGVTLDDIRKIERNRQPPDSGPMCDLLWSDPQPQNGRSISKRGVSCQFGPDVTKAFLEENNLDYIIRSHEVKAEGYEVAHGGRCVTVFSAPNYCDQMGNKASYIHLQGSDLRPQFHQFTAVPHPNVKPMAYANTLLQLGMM
# NR2E3 ag-1 – NR2E3 (human) agonism. Q9Y5X4. GST-NR2E3/biotin-RetCOR TR-FRET, 1536-well. AID 2300. 0.12% of 320,000 active. inhibition of corepressor binding, % at 4.78 µM;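 active = percent inhibition above the cutoff of mean plus 3 SD of all tested compounds, set per screening campaign, cut at about 20% in these data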;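 note: 0% = DMSO wells and 100% = biotin wells as full block of FRET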
#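 Assay system: NR2E3–RetCOR corepressor complex. Quantity: 1.35 nM GST-NR2E3. Buffer or medium: pH 7.5 Tris-based buffer. Reagent: biotinylated RetCOR corepressor at 7 nM final. Schedule: 5 h at 4 °C. Detection: TR-FRET, emission read at 617 and 671 nm. Replicates: one well per compound, singlicate testing.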
# PP1 counter – PP1-alpha (human) inhibition in PP5 counter-screen; P62136; 0.9% of 320,000 active; inhibition, % at 6.7 µM; purified PP1alpha, OMFP fluorescence;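 active = inhibition above the mean inhibition of all tested compounds plus 3 SD, computed separately for each screening campaign, cut at about 15% in these data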
# NR2E3 ag-2 – activates human NR2E3 receptor | Q9Y5X4 | 0.35% of 360,000 active | inhibition of corepressor binding, % at 3.98 µM | AID 602229 | CHO-S Gal4-NCOR/VP16-NR2E3 two-hybrid, luciferase;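 active = inhibition above the mean of all tested compounds plus 3 SD, cut at about 70% in these data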;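 note: 0% = DMSO with NR2E3 transfected cells and 100% = cells lacking NR2E3 construct; higher means lower luciferase signal from less NR2E3 corepressor binding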
# NR2E3 ag confirm – confirmation of human NR2E3 agonists. shares compounds with NR2E3 ag-2. CHO-S mammalian two-hybrid NR2E3-NCOR, luciferase luminescence. inhibition, % at 3.98 µM. 51% of 2,300 active. AID 624378;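 active = average inhibition above a cutoff equal to the mean inhibition of all tested compounds plus one SD, cut at about 70% in these data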;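 note: 0% = DMSO in NR2E3 cells and 100% = DMSO in cells lacking NR2E3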
# GAL4-VP16 luc – reduces GAL4-VP16 reporter signal in NR2E3 counterscreen | CHO-S GAL4-VP16 luciferase reporter, luminescence | inhibition, % at 3.98 µM | 29% of 2,300 active | shares compounds with NR2E3 ag-2;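 active = mean inhibition above a cutoff equal to the average over all tested compounds plus one standard deviation, cut at about 70% in these data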;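 note: luciferase from a UAS reporter driven by GAL4-VP16 transactivation; 0% = DMSO with VP16-transfected cells and 100% = DMSO with cells lacking VP16; higher means less reporter light so more repression of VP16 activity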
# * hit, by the source's call; / = no result given.
SMILES,PP5 inh,NR2E3 ag-1,PP1 counter,NR2E3 ag-2,NR2E3 ag confirm,GAL4-VP16 luc
O=C(Nc1nccs1)c1ccc(S(=O)(=O)NCC2CCCCC2)cc1,2,0,3,58,59,65
CN(C)c1ccc(/C=C/c2ccc3ccccc3[n+]2C)cc1,8,-28,7,52,87*,52
COc1ccc2c(c1)[nH]c1c(N3CCN(Cc4ccc5c(c4)OCO5)CC3)ncnc12,2,2,2,92*,97*,86*
COc1cccc2c1OC[C@@H](CO)[C@H]2N(C)C(=O)Nc1ccc(Cl)cc1Cl,6,3,-2,49,11,30
COc1ccc(CCNC(=O)C2CCC(CNS(=O)(=O)c3ccccc3)CC2)cc1OC (centres undefined),-2,-6,-3,/,/,/
CCOc1ccc(C(C(=O)NCC2CCCO2)N(Cc2cccs2)C(=O)c2snc(C(N)=O)c2N)cc1 (centres undefined),-2,1,-1,-39,/,/
COc1ccc(OC)c(N2Cc3ccccc3C2)c1,1,2,1,-14,/,/
FC(F)(F)c1ccccc1Cc1c(-c2ccco2)nc2ccc(Br)cn12,/,/,/,5,/,/
c1ccc2c(c1)oc1c(NCc3ccc4c(c3)OCO4)ncnc12,4,1,1,73*,90*,75*
CCOC(=O)N1CCN(C(=O)c2cc(COc3ccc4ncccc4c3)on2)CC1,0,4,-6,65,83*,76*
COc1ccc(NS(=O)(=O)c2ccc(N3CCOCC3)c(N)c2)cc1,-2,4,-1,85*,90*,78*
CCOc1ccc(-c2cn(-c3cccc(SC)c3)c(=O)[nH]2)cc1,2,4,0,-28,/,/
O=C(CNc1cccc(S(=O)(=O)N2CCOCC2)c1)Nc1ccc(C(F)(F)F)cc1,4,-2,-2,50,10,25
CCOC(CN=c1nc(N(C)C)ss1)OCC,/,/,/,89*,17,3
Cc1nc2ccc(NC(=O)c3cc(S(=O)(=O)N(C)c4ccccc4)ccc3Cl)cc2s1,4,0,6,80*,91*,80*
CNc1cnn(-c2ccccc2)c(=O)c1Cl,-3,3,-2,-24,/,/
O=C(NCCCCCCNC(=O)OCc1ccccc1)OCc1ccccc1,/,/,/,-5,/,/
O=C(c1cc(COc2ccc3ncccc3c2)on1)N1CCC[C@H]1CO,0,4,-2,81*,38,51
O=C(NNc1c(F)c(F)cc(F)c1F)c1ccco1,/,/,/,-17,/,/
Cc1ccc(C(=O)NCc2ccco2)cc1,/,/,/,-39,/,/
CN(Cc1ccc(Cl)cc1Cl)C(=O)c1cccc(S(=O)(=O)N2CCN(c3ccccc3)CC2)c1,1,4,2,23,/,/
Cc1ccc(NNC(=O)C(=O)N2CCCCC2)cc1,0,2,-2,57,37,24
Cc1ccc(-n2c(-c3ccccc3)c[n+]3c2CCc2ccccc2-3)c(C)c1,-1,2,-5,-16,/,/
O=C(C1CCC(CNS(=O)(=O)c2cccc3nsnc23)CC1)N1CC=C(c2ccccc2)CC1 (centres undefined),3,2,9,50,88*,56
CCc1nc2ccc(C(=O)NCCC(C)C)cn2c1N(CCN(C)C)CC1CC1,/,/,/,-22,/,/
SMILES,PP5 inh,NR2E3 ag-1,PP1 counter,NR2E3 ag-2,NR2E3 ag confirm,GAL4-VP16 luc
CCc1cc(=O)n2[nH]c(C)c(-c3ccccc3OC)c2n1,1,1,-1,5,/,/
O=C1NC(=S)S/C1=C\c1cc(Cl)ccc1Cl,/,/,/,81*,99*,69
COc1cccc(COc2cc3ccccc3nc2C)c1,2,1,4,73*,94*,76*
CCCOC(=O)c1ccc(OCC(O)Cn2c(C)nc3ccccc32)cc1 (centres undefined),/,/,/,62,65,70
COc1ccc(OC)c(C2C3=C(COC3=O)Nc3cc4c(cc32)OCO4)c1 (centres undefined),2,0,2,59,7,18
Cc1cccc(N2CCN(C(=O)COc3cccc4c3OC(C)(C)C4)CC2)c1C,3,0,-1,0,/,/
Cn1c(=S)c2[nH]c(SCC3CCCO3)nc2n(C)c1=O (centres undefined),/,/,/,53,38,-5
Cc1cc(CN(C)C(=O)c2cc(COc3ccc4ncccc4c3)on2)on1,4,0,-3,48,73*,63
CCN1/C(=C/c2ccc3cc(C)ccc3[n+]2CC)Sc2cc(C)c(C)cc21,/,/,/,90*,99*,87*
Cc1nn(Cc2ccc(Cl)c(Cl)c2)c(C)c1NC(=O)c1sc2ccccc2c1Cl,1,0,4,51,57,29
COc1ccc(C[C@H]2CN3C(=NC[C@@H]3Cc3ccc(O)cc3)N2CCNC(=O)c2ccc(C)c(Br)c2)cc1,4,-3,13,2,/,/
CCOc1ccc(NS(=O)(=O)c2ccc(NC(=O)C3CC3)cc2)cc1,6,0,-2,38,/,/
O=C(NCCc1cccs1)Nc1nnc([C@H]2C[C@H](O)[C@@H](CO)O2)s1,/,/,/,-28,/,/
COC(=O)c1ccc2nc(-c3ccc(C)cc3)c(Cc3cccc(Cl)c3)n2c1,/,/,/,-27,/,/
CC1(C(=O)NS(=O)(=O)c2ccc(Cl)cc2)CCN1C(=O)Cc1ccsc1 (centres undefined),/,/,/,3,/,/
Cc1nn(C)c(C)c1CN(C)S(=O)(=O)c1ccc2ccccc2c1,-1,1,-3,85*,96*,86*
Cc1cccc(NC(=S)N=Nc2c(O)n(CN3CCOCC3)c3ccccc23)c1C,0,0,2,72*,15,22
Cc1nc(NC(=O)c2c(-c3ccccc3Cl)noc2C)sc1C,2,-2,-3,79*,80*,18
FC(F)(F)c1ccccc1-c1ccc2nncn2c1,/,/,/,1,/,/
Oc1ccc(Nc2ccc3ccccc3c2)cc1,/,/,/,-67,/,/
CCN(CC)CCNC(=O)C(=O)Nc1cc2c3c(c1)CCC(=O)N3CCC2,0,0,-3,75*,-9,-14
Cc1csc2ncnc(NCCc3ccccn3)c12,2,3,-4,71*,90*,77*
Cc1cnc(NC(=O)Cc2ccc(Br)cc2)s1,4,-1,1,60,91*,5
C#CCOCCOCCOCCNc1nc(N2CCOCC2)nc(N2CCN(C(=O)CCCCCCCCCCNC(=O)[C@@H](CCSC)n3cc(CCO)nn3)CC2)n1,2,5,-1,6,/,/
CNC(=O)COC(=O)/C=C/c1nc2ccccc2s1,2,0,-2,1,/,/
O=S(=O)(Nc1cccc(Cl)c1)c1ccc(-n2cccn2)cc1,5,3,2,-1,/,/
COCCNC(=S)N/N=C(\C)c1ccccc1O,2,0,1,66,-73,-50
CCOc1cc(C2C(C(C)=O)=C(O)C(=O)N2CCc2c[nH]c3ccccc23)ccc1O (centres undefined),1,5,4,-1,/,/
COc1cccc(/C=C2/SC(=S)N(CCCC(=O)Nc3ccc(O)cc3)C2=O)c1,2,1,2,54,15,70
